Like-named read-outs stand apart in the source and are kept apart here. Bounds are passed on as bounds.

Nine molecules from paper PMC10204345 (European Journal of Medicinal Chemistry, 2023) can be followed below.

The nature of data set [1]: Microsomal stability assay, human. It counts as in vitro ADME. The following applies: microsomes, pH 7.41. Put shortly: (§1)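 Liver microsomes in 100 mM potassium buffer with 5 mM MgCl₂, pH 7.41; test compound at 1 μM. Compound-microsome spiking mix (1.5 μM compound, 0.75 mg/mL microsomes) pre-incubated at 37 °C for 5 min, then started with NADPH (6 mM stock). Sampled at 0, 5, 15, 30 and 45 min, quenched with acetonitrile containing internal standard, centrifuged; supernatant diluted in water for LC/MS.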

Data set [2] in a line: Microsomal stability assay, mouse. In kind it is in vitro ADME. The following applies: microsomes, pH 7.41. Put shortly: as §1
The target in data set [3] is SARS-CoV-2 3CL^pro (Severe acute respiratory syndrome coronavirus 2, UniProt P0DTD1). In kind it is biochemical.
The nature of data set [4]: Single-dose pharmacokinetics in ICR mice. It counts as in vivo. The following applies: single-dose oral administration 20 mg/kg. Put shortly:
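Mice randomly split into IV and PO groups, three per group; single dose 10 mg/kg IV or 20 mg/kg oral. After oral dosing, blood taken at 0.25, 0.5, 1, 2, 4, 6, 8 and 24 h. Plasma (20 μL) protein-precipitated with methanol containing 100 ng/mL internal standard, vortexed, centrifuged at 18000g for 10 min, analysed by LC-MS/MS. AUC(0-t) derived by pharmacokinetic modelling.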

For orientation: half-life means the time in which the quantity being followed falls by half. Higher therefore signals slow decline. Turning to `CC(C)(C)[C@H](NC(=O)C(F)(F)F)C(=O)N1[C@@H]2CC[C@@H](C2)[C@H]1C(=O)N[C@@H](C[C@@H]1CCNC1=O)C(=O)c1nc2ccccc2s1` [11b, (1R,3S,4S)-N-((S)-1-(benzo[d]thiazol-2-yl)-1-oxo-3-((S)-2-oxopyrrolidin-3-yl)propan-2-yl)-2-((S)-3,3-dimethyl-2-(2,2,2-trifluoroacetamido)butanoyl)-2-azabicyclo[2.2.1]heptane-3-carboxamide], the half-life at 0.75 h, 1 µM was 11.6 min in data set [1] and 7.74 min in data set [2].

On to `CC(C)(C)OC[C@H](NS(=O)(=O)C(F)(F)F)C(=O)N1[C@@H]2CC[C@@H](C2)[C@H]1C(=O)N[C@@H](C[C@@H]1CCNC1=O)C(=O)c1nc2ccccc2s1` [11g, (1R, 3S, 4S)-N-((S)-1-(benzo[d]thiazol-2-yl)-1-oxo-3-((S)-2-oxopyrrolidin-3-yl)propan-2-yl)-2-(O-(tert-butyl)-N-((trifluoromethyl)sulfonyl)-L-seryl)-2-azabicyclo [2.2.1] heptane-3-carboxamide], for which the “decrease of enzyme activity compared to 11e” value in data set [3] is given as 3 times.

For `COc1ccc(C[C@H](NS(=O)(=O)C(F)(F)F)C(=O)N2[C@@H]3CC[C@@H](C3)[C@H]2C(=O)N[C@@H](C[C@@H]2CCNC2=O)C(=O)c2nc3ccccc3s2)cc1` [11h, (1R, 3S, 4S)-N-((S)-1-(benzo[d]thiazol-2-yl)-1-oxo-3-((S)-2-oxopyrrolidin-3-yl)propan-2-yl)-2-((S)-3-(4-methoxyphenyl)-2-((trifluoromethyl)sulfonamido)propanoyl)-2-azabicyclo [2.2.1] heptane-3-carboxamide], the “decrease of enzyme activity compared to 11e” value in data set [3] is recorded as 6 times.

As to `CC(C)(F)C(=O)N[C@H](C(=O)N1[C@@H]2CC[C@@H](C2)[C@H]1C(=O)N[C@@H](C[C@@H]1CCNC1=O)C(=O)c1nc2ccccc2s1)C(C)(C)C` [11c, (1R,3S,4S)-N-((S)-1-(benzo[d]thiazol-2-yl)-1-oxo-3-((S)-2-oxopyrrolidin-3-yl)propan-2-yl)-2-((S)-2-(2-fluoro-2-methylpropanamido)-3,3-dimethylbutanoyl)-2-azabicyclo[2.2.1]heptane-3-carboxamide], the “decrease of 3CL^pro inhibitory activity compared to 11b” value in data set [3] (ratio of IC50 to that of 11b) turned out to be 11 folds. Moreover, the results for the half-life at 0.75 h, 1 µM in data set [1] and in data set [2] were 18 min and 4.82 min, respectively.

As to `[2H]C([2H])([2H])C(=O)N[C@H](C(=O)N1[C@@H]2CC[C@@H](C2)[C@H]1C(=O)N[C@@H](C[C@@H]1CCNC1=O)C(=O)c1nc2ccccc2s1)C(C)(C)C` [11d, (1R, 3S, 4S)-2-((S)-2-(acetamido-2,2,2-d3)-3,3-dimethylbutanoyl) -N-((S)-1-(benzo[d]thiazol-2-yl)-1-oxo-3-((S)-2-oxopyrrolidin-3-yl)propan-2-yl)-2-azabicyclo [2.2.1] heptane-3-carboxamide], the “decrease of 3CL^pro inhibitory activity compared to 11b” value in data set [3] is reported as 5 folds. For the same molecule, the values for the half-life at 0.75 h, 1 µM in data set [1] and in data set [2] were 42.2 min and 33.8 min, respectively.

`CC(C)(C)[C@H](NC(=O)C(F)(F)F)C(=O)N1C[C@H]2[C@@H]([C@H]1C(=O)N[C@H](C#N)C[C@@H]1CCNC1=O)C2(C)C` [nirmatrelvir, reference compound]: the half-life at 0.75 h, 1 µM in data set [1] came to 35.5 min; in data set [2], 17.7 min.

For the molecule `CC(C)(C)OC(=O)N[C@H](C(=O)N1[C@@H]2CC[C@@H](C2)[C@H]1C(=O)N[C@@H](C[C@@H]1CCNC1=O)C(=O)c1nc2ccccc2s1)C(C)(C)C` [11a, tert-butyl ((S)-1-((1R,3S,4S)-3-(((S)-1-(benzo[d]thiazol-2-yl)-1-oxo-3-((S)-2-oxopyrrolidin-3-yl)propan-2-yl)carbamoyl)-2-azabicyclo[2.2.1]heptan-2-yl)-3,3-dimethyl-1-oxobutan-2-yl)carbamate], the “decrease of 3CL^pro inhibitory activity compared to 11b” value in data set [3] is on record as 45 folds.

In the case of `CC(C)(C)[C@H](NS(=O)(=O)C(F)(F)F)C(=O)N1[C@@H]2CC[C@@H](C2)[C@H]1C(=O)N[C@@H](C[C@@H]1CCNC1=O)C(=O)c1nc2ccccc2s1` [11e, (1R, 3S, 4S)-N-((S)-1-(benzo[d]thiazol-2-yl)-1-oxo-3-((S)-2-oxopyrrolidin-3-yl)propan-2-yl)-2-((S)-3,3-dimethyl-2-((trifluoromethyl)sulfonamido)butanoyl)-2-azabicyclo [2.2.1] heptane-3-carboxamide], in data set [4], the “AUC(0-t) higher than that of 11b” value is 2.4 times and the “AUC(0-t) higher than that of nirmatrelvir” value is 5 times. Moreover, in data set [3], the “decrease of 3CL^pro inhibitory activity compared to 11b” value is 8 folds. Besides, the half-life at 1 μM in data set [1] is above 120 min. Moreover, the half-life at 1 μM in data set [2] is above 120 min.

As to `CN(C)S(=O)(=O)N[C@H](C(=O)N1[C@@H]2CC[C@@H](C2)[C@H]1C(=O)N[C@@H](C[C@@H]1CCNC1=O)C(=O)c1nc2ccccc2s1)C(C)(C)C` [11f, (1R, 3S, 4S)-N-((S)-1-(benzo[d]thiazol-2-yl)-1-oxo-3-((S)-2-oxopyrrolidin-3-yl)propan-2-yl)-2-((S)-2-((N,N-dimethylsulfamoyl)amino)-3,3-dimethylbutanoyl)-2-azabicyclo [2.2.1] heptane-3-carboxamide], the half-life at 0.75 h, 1 µM in data set [1] worked out at 3.25 min; in data set [2] it was 0.85 min.
